ChEMBL document CHEMBL1151853, “Synthesis, configurational stability and stereochemical biological evaluations of (S)- and (R)-5-hydroxythalidomides” (Bioorg Med Chem Lett, 2009)
Calls of active or inactive are those of the source. The calls are words filed in the database; no cut-off is given here.

Tests used:
HUVEC [1] = assay: Antiangiogenic activity against VEGF-induced HUVEC assessed as tube joint at 100 uM after 11 days after 11 days by BCIP/NBT visualization assay; type: functional, cell-based; details: Homo sapiens
Summary of the method: (§1)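 HUVECs co-cultured with fibroblasts (angiogenesis kit) grown with test drug at 30 or 100 μM plus VEGF-A 10 ng/ml for 11 days. Fixed in 70% ethanol, then mouse anti-human CD31 (1:4000, 1 h, 37 °C) and AP-conjugated goat anti-mouse IgG (1:500, 1 h, 37 °C), developed with BCIP/NBT. Mean ± S.E.M.; VEGF n = 9, VEGF + compound n = 3; Dunnett's test versus VEGF.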

HUVEC [2] = assay: Antiangiogenic activity against VEGF-induced HUVEC assessed as tube length at 100 uM after 11 days after 11 days by BCIP/NBT visualization assay; type: functional, cell-based; details: Homo sapiens; summary of the method: as §1
HUVEC [3] = assay: Antiangiogenic activity against VEGF-induced HUVEC assessed as tube area at 100 uM after 11 days by BCIP/NBT visualization assay; type: functional, Homo sapiens; summary of the method: as §1
[4] = Cytotoxicity against human HS-Sultan cells assessed as cell viability at 100 ug/ml after 72 hrs by MTT assay; type: functional; details: read-out: Activity
MCF7 = assay: Cytotoxicity against human MCF7 cells assessed as cell viability at 100 ug/ml after 72 hrs by MTT assay; type: functional; details: MCF7, 72 h, read-out: Activity
IM-9 = assay: Cytotoxicity against human IM9 cells assessed as cell viability at 100 ug/ml after 72 hrs by MTT assay; type: functional; details: IM-9, 72 h, read-out: Activity
KB = assay: Cytotoxicity against human KB cells assessed as cell viability at 100 ug/ml after 72 hrs by MTT assay; type: functional; details: read-out: Activity
HUVEC [5] = assay: Antiangiogenic activity against VEGF-induced HUVEC assessed as tube path at 100 uM after 11 days after 11 days by BCIP/NBT visualization assay; type: functional, cell-based; details: Homo sapiens; summary of the method: as §1
[6] = Stability assessed as half life at pH 6.24; type: physicochemical; details: buffer
[7] = Stability assessed as half life at pH 7.23; type: physicochemical; details: buffer
[8] = Stability assessed as half life at pH 8.78; type: physicochemical; details: buffer

Row | Structure (SMILES) | Activity (HUVEC [1]) | Activity (HUVEC [2]) | Activity (HUVEC [3]) | viability at 100 µg/mL [4] | viability at 100 µg/mL (MCF7) | viability at 100 µg/mL (IM-9) | viability at 100 µg/mL (KB) | Activity (HUVEC [5]) | half-life [6] | half-life [7] | half-life [8]
1 | O=C1CCC(N2C(=O)c3ccccc3C2=O)C(=O)N1 (racemic) [THALIDOMIDE] | inactive | inactive | <60% | 85.9% | 86.5% | 107% | 92.2% | inactive |  |  | 
2 | O=C1CC[C@@H](N2C(=O)c3ccccc3C2=O)C(=O)N1 | inactive | inactive | >70% | 75.6% | 89.8% | 87.1% | 96.9% | inactive |  |  | 
3 | O=C1CC[C@H](N2C(=O)c3ccccc3C2=O)C(=O)N1 |  |  | <60% | 88.6% | 81.3% | 93.5% | 95.6% |  | 27.8 h | 5.1 h | 2.6 h
